Data as given in ChEMBL document CHEMBL1938329, “The discovery of potent, selective, and orally active pyrazoloquinolines as PDE10A inhibitors for the treatment of Schizophrenia” (Bioorg Med Chem Lett, 2012).
Each block holds one molecule with its values, some of them ahead of it. Calls of active or inactive are those of the source. No cut-off for these calls is given here.

Experiments:
[1] = target: cAMP and cAMP-inhibited cGMP 3',5'-cyclic phosphodiesterase 10A (Homo sapiens, UniProt Q9Y233); test: Inhibition of recombinant human PDE10A using [3H]cAMP as substrate by scintillation proximity assay
How it was run: (§1)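 Scintillation proximity assay with [³H]cAMP as substrate, measuring hydrolysis of cAMP to AMP by recombinant human PDEs 1–11. Ki values are means of at least two experiments.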

[2] = target: Phosphodiesterase 6; test: Inhibition of recombinant human PDE6 using [3H]cAMP as substrate by scintillation proximity assay; assay type: protein assay; how it was run: as §1
[3] = Drug uptake in rat brain at 10 mg/kg, po after 6 hrs; assay type: ADME, organism-based; design: dose 10 mg/kg, route oral; settings: read-out: Drug uptake
How it was run: (§2)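 Rat cassette-accelerated rapid screen, 10 mg/kg oral. Plasma exposure measured over 0–6 h. Brain drug concentration taken at 6 h. Brain/plasma ratio is brain over plasma drug concentration at 6 h.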

[4] = target: Phosphodiesterase 6 (Homo sapiens) (UniProt Q13956+P18545+P35913+O43924+P16499+P51160); test: Inhibition of recombinant human PDE6 using [3H]cAMP as substrate at 3.6 uM by scintillation proximity assay; assay type: protein assay
[5] = tested on: Rattus norvegicus; test: Antipsychotic activity in CD rat assessed as inhibition of MK-801-induced hyperactivity at 30 mg/kg, po relative to control; assay type: functional, organism-based; design: dose 30 mg/kg
How it was run: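 Male CD rats habituated to locomotor activity chambers 24 h before testing. On test day, MK-801 (0.3 mg/kg, sc) co-administered with PDE10 inhibitor (po), then rats placed in apparatus. Inhibition expressed as percent of activity in inhibitor + MK-801 group relative to vehicle + MK-801 group.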

[6] = Drug uptake in CD rat brain at 30 mg/kg, po after 1 hr; assay type: ADME, organism-based; design: dose 30 mg/kg, route oral; settings: read-out: Drug uptake
[7] = AUC (0 to 6 hrs) in rat at 10 mg/kg, po; assay type: ADME, organism-based; design: time < 6 hr, dose 10 mg/kg, route oral; settings: plasma; how it was run: as §2
[8] = target: Dual 3',5'-cyclic-AMP and -GMP phosphodiesterase 11A (Homo sapiens, UniProt Q9HCR9); test: Inhibition of recombinant human PDE11 using [3H]cAMP as substrate by scintillation proximity assay; how it was run: as §1
[9] = Plasma protein binding in rat; assay type: ADME, cell-free; settings: read-out: PPB (converted)
[10] = target: 5-hydroxytryptamine receptor 1B (Homo sapiens) (UniProt P28222); test: Inhibition of 5HT1b at 10 uM
[11] = target: T1, 5-hydroxytryptamine receptor 3A (Homo sapiens) (UniProt P46098); test: Inhibition of 5HT3 at 10 uM
T1 sequence (whole entry): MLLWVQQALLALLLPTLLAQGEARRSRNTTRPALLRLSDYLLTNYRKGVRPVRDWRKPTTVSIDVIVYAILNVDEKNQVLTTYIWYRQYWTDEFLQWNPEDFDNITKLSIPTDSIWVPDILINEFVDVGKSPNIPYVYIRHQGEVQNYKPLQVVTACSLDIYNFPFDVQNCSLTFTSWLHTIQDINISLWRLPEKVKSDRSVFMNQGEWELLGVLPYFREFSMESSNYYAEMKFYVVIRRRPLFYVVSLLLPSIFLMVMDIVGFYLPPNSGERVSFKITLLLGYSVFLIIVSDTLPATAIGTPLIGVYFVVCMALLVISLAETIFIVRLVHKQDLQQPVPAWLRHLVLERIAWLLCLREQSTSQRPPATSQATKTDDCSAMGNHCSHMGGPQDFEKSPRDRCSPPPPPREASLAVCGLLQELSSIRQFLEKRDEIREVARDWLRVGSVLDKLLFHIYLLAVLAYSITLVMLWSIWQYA

[12] = target: Phosphodiesterase 7 (Homo sapiens, UniProt Q13946+Q9NP56); test: Inhibition of recombinant human PDE7 using [3H]cAMP as substrate by scintillation proximity assay; assay type: protein assay; how it was run: as §1
[13] = target: cGMP-dependent 3',5'-cyclic phosphodiesterase (Homo sapiens, UniProt O00408); test: Inhibition of recombinant human PDE2 using [3H]cAMP as substrate by scintillation proximity assay; how it was run: as §1
[14] = target: cGMP-specific 3',5'-cyclic phosphodiesterase (Homo sapiens, UniProt O76074); test: Inhibition of recombinant human PDE5A using [3H]cAMP as substrate by scintillation proximity assay; how it was run: as §1
[15] = target: Phosphodiesterase 1 (Homo sapiens, UniProt P54750+Q01064+Q14123); test: Inhibition of recombinant human PDE1 using [3H]cAMP as substrate by scintillation proximity assay; assay type: protein assay; how it was run: as §1
[16] = target: Casein kinase I isoform delta (Homo sapiens, UniProt P48730); test: Inhibition of CK1delta
[17] = target: Phosphodiesterase 4 (Homo sapiens, UniProt P27815+Q08499+Q07343+Q08493); test: Inhibition of recombinant human PDE4 using [3H]cAMP as substrate by scintillation proximity assay; assay type: protein assay; how it was run: as §1
[18] = target: Phosphodiesterase 3 (Homo sapiens, UniProt Q14432+Q13370); test: Inhibition of recombinant human PDE3 using [3H]cAMP as substrate by scintillation proximity assay; assay type: protein assay; how it was run: as §1
[19] = Ratio of drug level in brain to plasma in rat at 10 mg/kg, po at 6 hrs; assay type: ADME, organism-based; design: dose 10 mg/kg, route oral; settings: read-out: BPR; how it was run: as §2
[20] = target: Phosphodiesterase 8 (Homo sapiens, UniProt O95263+O60658); test: Inhibition of recombinant human PDE8 using [3H]cAMP as substrate by scintillation proximity assay; assay type: protein assay; how it was run: as §1
[21] = target: 5-hydroxytryptamine receptor 7 (Homo sapiens) (UniProt P34969); test: Inhibition of 5HT7 at 10 uM
[22] = target: High affinity cGMP-specific 3',5'-cyclic phosphodiesterase 9A (Homo sapiens, UniProt O76083); test: Inhibition of recombinant human PDE9 using [3H]cAMP as substrate by scintillation proximity assay; how it was run: as §1
High affinity cGMP-specific 3',5'-cyclic phosphodiesterase 9A, sequence (O76083 whole entry): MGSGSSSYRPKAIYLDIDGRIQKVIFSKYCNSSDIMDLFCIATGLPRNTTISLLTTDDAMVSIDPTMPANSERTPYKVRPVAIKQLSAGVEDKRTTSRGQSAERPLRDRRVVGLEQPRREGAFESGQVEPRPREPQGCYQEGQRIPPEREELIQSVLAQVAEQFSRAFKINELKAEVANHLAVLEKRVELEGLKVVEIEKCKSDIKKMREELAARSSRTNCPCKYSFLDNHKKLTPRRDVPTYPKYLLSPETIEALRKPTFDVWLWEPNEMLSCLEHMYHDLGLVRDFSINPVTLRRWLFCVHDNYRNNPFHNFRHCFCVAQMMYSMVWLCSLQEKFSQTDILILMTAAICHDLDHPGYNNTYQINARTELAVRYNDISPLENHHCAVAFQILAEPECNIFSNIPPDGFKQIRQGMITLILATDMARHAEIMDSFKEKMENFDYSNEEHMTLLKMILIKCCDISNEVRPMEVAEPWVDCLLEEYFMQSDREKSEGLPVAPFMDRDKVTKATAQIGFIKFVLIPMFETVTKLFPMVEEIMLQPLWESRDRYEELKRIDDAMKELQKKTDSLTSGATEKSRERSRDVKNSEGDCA

cAMP and cAMP-inhibited cGMP 3',5'-cyclic phosphodiesterase 10A, sequence (Q9Y233 whole entry): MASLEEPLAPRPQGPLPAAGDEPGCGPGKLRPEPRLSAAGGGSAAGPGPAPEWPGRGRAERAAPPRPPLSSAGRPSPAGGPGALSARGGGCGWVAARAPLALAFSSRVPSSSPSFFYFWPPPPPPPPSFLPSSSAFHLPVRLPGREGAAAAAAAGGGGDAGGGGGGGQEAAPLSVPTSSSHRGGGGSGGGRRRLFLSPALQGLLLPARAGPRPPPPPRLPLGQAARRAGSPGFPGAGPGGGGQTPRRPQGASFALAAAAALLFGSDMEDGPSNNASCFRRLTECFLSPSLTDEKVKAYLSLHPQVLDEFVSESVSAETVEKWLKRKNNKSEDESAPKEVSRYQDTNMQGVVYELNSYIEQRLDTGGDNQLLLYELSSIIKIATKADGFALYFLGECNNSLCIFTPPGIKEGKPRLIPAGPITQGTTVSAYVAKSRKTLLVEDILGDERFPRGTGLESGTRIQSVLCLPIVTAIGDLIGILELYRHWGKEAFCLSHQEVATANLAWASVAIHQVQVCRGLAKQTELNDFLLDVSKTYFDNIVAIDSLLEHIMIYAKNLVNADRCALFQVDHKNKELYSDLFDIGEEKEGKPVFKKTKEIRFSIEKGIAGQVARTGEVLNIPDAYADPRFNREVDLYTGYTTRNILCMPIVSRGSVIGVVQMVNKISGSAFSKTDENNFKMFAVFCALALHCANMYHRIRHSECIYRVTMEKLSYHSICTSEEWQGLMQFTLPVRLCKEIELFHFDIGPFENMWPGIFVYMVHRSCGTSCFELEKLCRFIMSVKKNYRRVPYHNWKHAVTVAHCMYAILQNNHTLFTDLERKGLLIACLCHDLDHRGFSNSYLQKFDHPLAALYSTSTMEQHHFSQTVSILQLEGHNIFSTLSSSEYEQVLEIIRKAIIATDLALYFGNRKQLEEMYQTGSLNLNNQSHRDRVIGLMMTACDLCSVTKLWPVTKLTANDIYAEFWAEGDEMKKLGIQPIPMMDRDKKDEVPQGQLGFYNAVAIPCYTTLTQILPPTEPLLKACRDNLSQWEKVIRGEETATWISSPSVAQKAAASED
Dual 3',5'-cyclic-AMP and -GMP phosphodiesterase 11A, sequence (Q9HCR9 whole entry): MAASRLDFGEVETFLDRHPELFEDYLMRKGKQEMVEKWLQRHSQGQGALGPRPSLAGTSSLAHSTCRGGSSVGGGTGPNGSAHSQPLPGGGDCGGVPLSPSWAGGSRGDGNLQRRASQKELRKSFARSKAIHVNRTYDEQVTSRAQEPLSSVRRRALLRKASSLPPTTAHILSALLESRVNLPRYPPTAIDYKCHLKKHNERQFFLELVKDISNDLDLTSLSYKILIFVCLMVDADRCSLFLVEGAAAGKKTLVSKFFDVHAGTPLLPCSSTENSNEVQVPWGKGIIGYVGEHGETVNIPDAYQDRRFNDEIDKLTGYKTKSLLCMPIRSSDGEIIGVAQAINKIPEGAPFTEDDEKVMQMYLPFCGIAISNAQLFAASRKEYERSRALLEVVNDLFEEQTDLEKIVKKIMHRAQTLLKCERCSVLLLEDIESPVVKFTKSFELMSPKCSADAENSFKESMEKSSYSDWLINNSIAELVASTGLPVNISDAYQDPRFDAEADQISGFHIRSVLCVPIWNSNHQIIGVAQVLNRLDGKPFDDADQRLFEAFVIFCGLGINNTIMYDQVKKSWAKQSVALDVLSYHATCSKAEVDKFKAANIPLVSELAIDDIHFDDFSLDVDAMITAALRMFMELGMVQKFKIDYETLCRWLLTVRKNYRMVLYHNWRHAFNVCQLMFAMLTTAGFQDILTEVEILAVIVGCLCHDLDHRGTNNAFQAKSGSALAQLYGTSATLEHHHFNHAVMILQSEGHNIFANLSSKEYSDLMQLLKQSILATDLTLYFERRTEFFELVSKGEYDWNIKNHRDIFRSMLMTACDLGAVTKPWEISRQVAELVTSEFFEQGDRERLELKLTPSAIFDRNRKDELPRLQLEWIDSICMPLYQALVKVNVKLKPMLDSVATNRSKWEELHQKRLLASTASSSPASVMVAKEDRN
5-hydroxytryptamine receptor 7 (Homo sapiens), sequence (P34969 whole entry): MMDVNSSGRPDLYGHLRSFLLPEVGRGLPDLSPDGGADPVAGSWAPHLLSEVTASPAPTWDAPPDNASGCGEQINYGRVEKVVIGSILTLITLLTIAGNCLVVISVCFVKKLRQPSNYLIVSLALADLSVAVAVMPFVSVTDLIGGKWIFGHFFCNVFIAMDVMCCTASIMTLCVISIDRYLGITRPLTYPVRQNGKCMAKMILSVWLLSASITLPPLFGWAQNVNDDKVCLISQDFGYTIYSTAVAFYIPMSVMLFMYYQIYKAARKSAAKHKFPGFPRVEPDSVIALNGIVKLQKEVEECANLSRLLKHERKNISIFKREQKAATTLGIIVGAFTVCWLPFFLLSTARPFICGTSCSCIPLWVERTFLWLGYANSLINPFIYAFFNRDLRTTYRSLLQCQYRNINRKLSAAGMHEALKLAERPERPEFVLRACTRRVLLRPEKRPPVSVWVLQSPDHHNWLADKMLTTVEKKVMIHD
Casein kinase I isoform delta, sequence (P48730 whole entry, canonical isoform): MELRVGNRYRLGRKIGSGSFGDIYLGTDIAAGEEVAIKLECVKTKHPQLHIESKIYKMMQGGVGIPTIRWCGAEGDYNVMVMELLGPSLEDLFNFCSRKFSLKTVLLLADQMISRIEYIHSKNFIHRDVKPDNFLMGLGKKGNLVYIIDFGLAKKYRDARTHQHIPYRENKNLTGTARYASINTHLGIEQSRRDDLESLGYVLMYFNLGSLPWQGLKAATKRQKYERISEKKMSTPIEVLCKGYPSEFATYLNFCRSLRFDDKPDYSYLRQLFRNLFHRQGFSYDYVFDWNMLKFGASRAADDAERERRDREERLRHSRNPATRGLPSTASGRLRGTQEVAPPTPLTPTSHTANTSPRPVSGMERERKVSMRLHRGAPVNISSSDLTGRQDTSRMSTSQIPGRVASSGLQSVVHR
5-hydroxytryptamine receptor 1B (Homo sapiens), sequence (P28222 whole entry): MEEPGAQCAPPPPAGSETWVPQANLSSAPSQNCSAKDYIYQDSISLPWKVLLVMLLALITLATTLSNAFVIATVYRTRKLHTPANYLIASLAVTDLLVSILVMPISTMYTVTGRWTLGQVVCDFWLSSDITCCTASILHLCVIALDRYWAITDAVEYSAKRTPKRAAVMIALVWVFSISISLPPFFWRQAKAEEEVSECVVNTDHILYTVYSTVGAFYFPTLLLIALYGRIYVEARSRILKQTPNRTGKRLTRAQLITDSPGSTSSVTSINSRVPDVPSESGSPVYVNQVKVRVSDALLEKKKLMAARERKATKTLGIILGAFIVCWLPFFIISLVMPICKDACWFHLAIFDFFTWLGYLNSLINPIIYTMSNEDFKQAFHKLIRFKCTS
cGMP-dependent 3',5'-cyclic phosphodiesterase, sequence (O00408 whole entry): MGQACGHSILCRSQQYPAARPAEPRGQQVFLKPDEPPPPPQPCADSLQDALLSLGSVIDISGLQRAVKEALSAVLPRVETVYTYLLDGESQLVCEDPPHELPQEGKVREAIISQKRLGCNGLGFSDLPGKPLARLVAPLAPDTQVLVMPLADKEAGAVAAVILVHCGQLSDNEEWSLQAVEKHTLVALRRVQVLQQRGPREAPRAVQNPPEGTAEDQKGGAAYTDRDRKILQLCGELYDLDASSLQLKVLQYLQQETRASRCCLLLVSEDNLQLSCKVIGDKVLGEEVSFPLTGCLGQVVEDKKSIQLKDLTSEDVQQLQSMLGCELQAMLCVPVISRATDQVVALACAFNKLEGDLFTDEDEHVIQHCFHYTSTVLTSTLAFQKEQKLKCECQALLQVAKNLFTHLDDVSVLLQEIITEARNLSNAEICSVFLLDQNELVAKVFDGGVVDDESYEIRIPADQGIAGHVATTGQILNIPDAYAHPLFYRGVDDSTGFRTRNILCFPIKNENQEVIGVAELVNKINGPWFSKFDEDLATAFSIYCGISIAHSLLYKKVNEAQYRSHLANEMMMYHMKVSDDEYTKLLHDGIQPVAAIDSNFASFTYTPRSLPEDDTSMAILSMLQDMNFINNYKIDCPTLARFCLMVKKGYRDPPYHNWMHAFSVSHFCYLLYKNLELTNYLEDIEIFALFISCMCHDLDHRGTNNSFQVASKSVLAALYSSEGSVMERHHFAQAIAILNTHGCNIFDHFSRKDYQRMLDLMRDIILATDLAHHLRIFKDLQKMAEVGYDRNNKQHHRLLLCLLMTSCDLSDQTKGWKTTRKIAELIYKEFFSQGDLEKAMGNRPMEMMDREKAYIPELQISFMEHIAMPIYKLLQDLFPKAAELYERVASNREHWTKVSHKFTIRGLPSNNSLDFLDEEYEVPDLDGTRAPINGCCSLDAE

Structure (SMILES): COc1cc(C)c2nc3[nH]nc(C)c3c(NCC3CCNCC3)c2c1
Ki [1]: 15 nM
Ki [2]: 14782 nM

Structure (SMILES): COc1cc(C)c2nc3[nH]nc(C)c3c(N(C)C3CCOCC3)c2c1
Ki [1]: 41 nM
Ki [2]: 7383 nM

Structure (SMILES): COc1cc(C)c2nc3[nH]nc(C)c3c(N3CCCNCC3)c2c1
Ki [1]: 15 nM

Structure (SMILES): Cc1n[nH]c2nc3ccccc3c(N3CCNCC3)c12
Ki [1]: 550 nM

Structure (SMILES): COc1cc(C)c2nc3[nH]nc(C)c3c(NCc3ccccn3)c2c1
Ki [1]: 6 nM
Ki [2]: 1811 nM

Structure (SMILES): COc1cc(C)c2nc3[nH]nc(C)c3c(NCC3CCOCC3)c2c1
Ki [1]: 52 nM
Ki [2]: 697 nM

Structure (SMILES): COc1cc(C)c2nc3[nH]nc(C)c3c(NCC3CNCCO3)c2c1 (configuration not stated)
Ki [1]: 5 nM
Ki [2]: 13882 nM

Structure (SMILES): COc1cc(C)c2nc3[nH]nc(C)c3c(N3CCNCC3)c2c1
Ki [8]: ≥ 770 nM
fraction unbound [9]: 0.16
inhibition [10]: 54%
inhibition [11]: 54%
Ki [12]: >= 770 nM
concentration at 6 h [3]: 123 ng/g
Ki [13]: ≥ 770 nM
Ki [14]: > 100000 nM
Ki [15]: >= 770 nM
IC50 [16]: 320 nM
Ki [17]: >= 770 nM
Ki [18]: >= 770 nM
Kp at 6 h [19]: 1.2
Ki [20]: >= 770 nM
inhibition [21]: 54%
AUC(0-t) at 6 h [7]: 3.3 µM·h
Ki [2]: >= 770 nM
Ki [22]: ≥ 770 nM

Structure (SMILES): COc1cc(C)c2nc3[nH]nc(C)c3c(NCc3ccncc3)c2c1
Ki [1]: 0.6 nM
Ki [2]: 211 nM

Second part, led by results:

concentration at 6 h [3]: < 10 ng/g
Ki [1]: 9.6 nM
Structure (SMILES): COc1cc(C)c2nc3[nH]nc(C)c3c(N3CCOC(CO)C3)c2c1 (racemic)

Ki [1]: 196 nM
Structure (SMILES): COc1cc(C)c2nc3[nH]nc(C)c3c(N3CCSCC3)c2c1

Ki [1]: 55 nM
inhibition [4]: 48%
Structure (SMILES): COc1cc(C)c2nc3[nH]nc(C)c3c(NC3CCNCC3)c2c1

concentration at 6 h [3]: < 10 ng/g
Ki [1]: 14 nM
Structure (SMILES): COc1cc(C)c2nc3[nH]nc(C)c3c(N3CCC(O)CC3)c2c1

Ki [1]: 585 nM
Structure (SMILES): COc1ccc2nc3[nH]nc(C)c3c(N3CCNCC3)c2c1

concentration at 6 h [3]: < 10 ng/g
concentration at 1 h [6]: 27 ng/g
Ki [1]: 3.3 nM
AUC(0-t) at 6 h [7]: 9.5 µM·h
Structure (SMILES): COc1cc(C)c2nc3[nH]nc(C)c3c(N3CCN(C(N)=O)[C@@H](C)C3)c2c1
inhibition [5]: inactive

Ki [1]: 35 nM
AUC(0-t) at 6 h [7]: 0.14 µM·h
Structure (SMILES): Cc1cc(Cl)cc2c(N3CCNCC3)c3c(C)n[nH]c3nc12
